Measurements collected from several papers.
Compare with care: the assays were run in different laboratories.
MTOR: Serine/threonine-protein kinase mTOR (MTOR, Homo sapiens, UniProt P42345)
HSP90B1: Endoplasmin (HSP90B1, Canis lupus familiaris, UniProt P41148)
SMARCA2 bromodomain: SWI/SNF-related matrix-associated actin-dependent regulator of chromatin subfamily A member 2, bromodomain (SMARCA2, Homo sapiens, UniProt P51531)

Cc1nc(NC(=O)N2CCC[C@H]2C(N)=O)sc1-c1ccnc(C(C)(C)C(F)(F)F)c1
Kd (MTOR; binding, competition with immobilised ligand): 645 nM

COC(=O)c1c(O)cc(O)c(Cl)c1CCC(=O)Nc1nccs1
Kd (HSP90B1; ligand displacement, FP): 1080 nM

N=c1ccc2c(-c3ccc(C(=O)NCCCCCCn4cc(CCCC(=O)Nc5nc6ccc(Cl)cc6c6nc(-c7ccco7)nn56)nn4)cc3C(=O)O)c3ccc(N)c(S(=O)(=O)O)c3oc-2c1S(=O)(=O)O
Kd (Adenosine receptor A3 (ADORA3, Homo sapiens, UniProt P0DMS8); binding, flow cytometry): 5.15 nM

Cc1cc2nc3c(=O)[nH]c(=O)nc-3n(C[C@H](O)[C@H](O)[C@H](O)COP(=O)(O)OP(=O)(O)OC[C@H]3O[C@@H](n4cnc5c(N)ncnc54)[C@H](O)[C@@H]3O)c2cc1C
Kd (Heterogeneous nuclear ribonucleoprotein H (Homo sapiens, UniProt P31943); binding; lysate): 53 nM

O=P(O)(O)O[C@H]1[C@H](O)[C@@H](OP(=O)(O)O)[C@H](OP(=O)(O)O)[C@@H](OP(=O)(O)O)[C@H]1O
Kd (PREX1 (Homo sapiens, UniProt Q8TCU6); binding, ITC): 440 nM

Cc1ncsc1-c1ccc(CNC(=O)[C@@H]2C[C@@H](O)CN2C(=O)[C@@H](NC(=O)C2(F)CC2)C(C)(C)C)c(OCCOCCOCCN2CCN(c3cc(-c4ccccc4O)nnc3N)CC2)c1
Kd (SMARCA2 bromodomain; binding, SPR): 4500 nM

C=CC(=O)N1CCC(C(=O)NCC(=O)N2CCN(c3nc(-c4cnc(N)nc4C(F)F)nc(N4CCOCC4)n3)CC2)CC1
Kd (MTOR; binding, competition with immobilised ligand): 32 nM

CC(C)Nc1ccnc(Nc2cccc(-c3cccnc3)c2)n1
Kd (Non-receptor tyrosine-protein kinase TYK2, JH2 (TYK2, Homo sapiens, UniProt P29597); binding, competition with immobilised ligand): 210 nM

COC(=O)c1c(O)cc(O)c(Cl)c1CCC(=O)Nc1ccccc1Cl
Kd (HSP90B1; ligand displacement, FP): 1850 nM

COc1cc2c(Nc3ccc(NC(=O)c4ccccc4)cc3)ncnc2cc1OCCCN1CCOCC1
Kd (Epidermal growth factor receptor (EGFR, Homo sapiens, UniProt P00533); binding): > 10000 nM

Cc1ncsc1-c1ccc(CNC(=O)[C@@H]2C[C@H](O)CN2C(=O)[C@@H](NC(=O)C2(F)CC2)C(C)(C)C)c(OCCOc2ccc(CN3CCN(c4cc(-c5ccccc5O)nnc4N)CC3)cc2)c1
Kd (SMARCA2 bromodomain; binding, SPR): 1100 nM

COC(=O)c1c(O)cc(O)c(Cl)c1CCC(=O)Nc1cccc(Cl)c1
Kd (HSP90B1; ligand displacement, FP): 6420 nM

NCCS(=O)(=O)O
Kd (Cyclin-dependent kinase 6 (CDK6, Homo sapiens, UniProt Q00534); binding): 143 nM

c1cncc(-c2cccc(Nc3nccc(NC4CCCCC4)n3)c2)c1
Kd (Non-receptor tyrosine-protein kinase TYK2, JH1 (TYK2, Homo sapiens, UniProt P29597); binding, competition with immobilised ligand): 350 nM

CCC(=O)N1CCC(C(=O)NCC(=O)N2CCN(c3nc(-c4cnc(N)nc4C(F)F)nc(N4CCOCC4)n3)CC2)CC1
Kd (MTOR; binding, competition with immobilised ligand): 33 nM

CCN(CC)CCCC(C)Nc1c2ccc(Cl)cc2nc2ccc(OC)cc12 (stereo not shown)
Kd (Lysozyme C (LYZ, Gallus gallus, UniProt P00698); binding, fluorescence): 4700 nM
